Reference: ChEMBL document CHEMBL1149329, “Synthesis and biological activity of sulfonamide derivatives of epipodophyllotoxin” (J Med Chem, 2004)
Values joined by “and” are separate entries in the source; they are usually repeats but may differ in a detail not shown here. Identical values can stand only once.

How the values were obtained:
[1] = test system: A-431; experiment: […] antiproliferative activity against A431 cell line; assay type: functional; settings: Homo sapiens
[2] = test system: A549; experiment: Antitumor activity against A549 non small cell carcinoma at dose range of 25-100 mg/kg on day 14, 21, 28; activity expressed as maximum tolerated dose; assay type: functional, Homo sapiens
In short: (§1)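 A549 human lung tumour cells were implanted orthotopically, 10⁶ cells through the chest wall into the left pleural space of anaesthetised BALB/C nude mice. Once tumours were established, drug was given iv on days 14, 21 and 28 after tumour cell injection. The endpoint was life span, expressed as T/C (%) = median survival time of treated/control × 100. MTD was the dose causing no toxic death and/or no weight loss >20%.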

[3] = test system: A549; experiment: […] antiproliferative activity against A549 cell line; assay type: functional; settings: Homo sapiens
[4] = test system: DU-145; experiment: […] antiproliferative activity against DU-145 cell line; assay type: functional; settings: Homo sapiens
[5] = biological target: DNA topoisomerase II (Homo sapiens) (UniProt P11388+Q02880); experiment: Inhibition of human DNA Topoisomerase II mediated DNA cleavage through the stabilization of transient DAN/topoisomerase II cleavage complex; assay type: protein assay
In short: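 Supercoiled pBS DNA (0.1 μg) preincubated 15 min at 30 °C with drug at 50 μM in 50 mM Tris-HCl pH 7.5, 1 mM ATP, 120 mM KCl, 10 mM MgCl2, 0.5 mM DTT, 0.1 mM EDTA, BSA. Two units human topo II added, 30 min at 30 °C. SDS/proteinase K digestion 30 min at 55 °C. 1% agarose gel with ethidium bromide; linear DNA percentage read, mean of three independent experiments.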

[6] = test system: HT-29; experiment: […] antiproliferative activity against HT-29 cell line; assay type: functional; settings: Homo sapiens
[7] = test system: L1210; experiment: Percent of L1210 cells in the G2+M phase of the cell cycle at a compound concentration of 0.2 uM; assay type: functional, Mus musculus
In short: (§2)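 L1210 cells (2.5 × 10⁵ cells/mL) were incubated for 21 h with compound at the stated concentration. Flow cytometry was run on 10⁴ cells per sample, and the percentage of cells in G2+M was recorded.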

[8] = test system: IGROV-1; experiment: […] antiproliferative activity against IGROV1 cell line; assay type: functional; settings: Homo sapiens
[9] = test system: K562; experiment: […] antiproliferative activity against K-562 cell line; assay type: functional; settings: Homo sapiens
[10] = test system: L1210; experiment: Inhibitory concentration required to reduce 50 percent L1210 cell growth; assay type: functional, cell-based; settings: Mus musculus
In short: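 L1210 cells were grown in RPMI 1640 with 10% fetal calf serum, 2 mM glutamine, antibiotics and 10 mM HEPES (pH 7.4). Cells were exposed to compound for 48 h. MTT was then added for 4 h at 37 °C, and formazan was dissolved in DMSO and read at 540 nm. IC50 is the concentration reducing OD by 50%, from linear regression on the linear part of the curve. Triplicate.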

[11] = test system: L1210; experiment: […] antiproliferative activity against L1210 cell line; assay type: functional; settings: Mus musculus
[12] = test system: MDA-MB-231; experiment: […] antiproliferative activity against MDA-MB-231 cell line; assay type: functional; settings: Homo sapiens
[13] = test system: P388; experiment: Evaluated for long-term survivors scored at day 60; 0/6; assay type: functional, Mus musculus
[14] = test system: NCI-H69; experiment: […] antiproliferative activity against NCI-H69 cell line; assay type: functional; settings: Homo sapiens
[15] = test system: P388; experiment: […] antiproliferative activity against P388 cell line; assay type: functional; settings: Mus musculus
[16] = test system: P388; experiment: Antitumor activity against P388 leukemia at dose range of 6.25-100 mg/kg on day 1, activity expressed as maximum tolerated dose; assay type: functional, Mus musculus
[17] = test system: P388; experiment: Median survival time of treated animals/median survival time of control animals; assay type: functional, Mus musculus
[18] = test system: SK-N-MC; experiment: […] antiproliferative activity against SK-N-MC cell line; assay type: functional; settings: Homo sapiens
[19] = test system: L1210; experiment: Percent of L1210 cells in the G2+M phase of the cell cycle at a compound concentration of 2.5 uM; assay type: functional, Mus musculus; in short: as §2
[20] = test system: L1210; experiment: Percent of L1210 cells in the G2+M phase of the cell cycle at a compound concentration of 0.5 uM; assay type: functional, Mus musculus; in short: as §2
[21] = test system: L1210; experiment: Percent of L1210 cells in the G2+M phase of the cell cycle at a compound concentration of 0.25 uM; assay type: functional, Mus musculus; in short: as §2
[22] = test system: A549; experiment: Antitumor activity against A549 non small cell carcinoma at dose range of 70-100 mg/kg on day 14, 21, 28; activity expressed as maximum tolerated dose; assay type: functional, Homo sapiens; in short: as §1
[23] = organism: Mus musculus; experiment: Compound was evaluated for long-term survivors scored at day 60; 6/42; assay type: functional
[24] = Median survival time of treated animals/median survival time of control animals; ranges from 122-131; assay type: functional; in short: as §1
[25] = test system: KB 3-1; experiment: In vitro antiproliferative activity against KB-3-1 cell line; settings: Homo sapiens
[26] = test system: L1210; experiment: Percent of L1210 cells in the G2+M phase of the cell cycle at a compound concentration of 10 uM; assay type: functional, Mus musculus; in short: as §2

SMILES: CCCCS(=O)(=O)N[C@@H]1c2cc3c(cc2[C@@H](c2cc(OC)c(O)c(OC)c2)[C@H]2C(=O)OC[C@@H]21)OCO3
- IC50 [1]: 142 nM
- MTD [2]: 50
- IC50 [3]: 62.6 nM
- IC50 [4]: 304 nM
- Activity [5]: 10
- IC50 [6]: 237 nM
- Effect [7]: 75%
- IC50 [8]: 61.4 nM
- IC50 [9]: 139 nM
- IC50 [10]: 33 nM
- IC50 [11]: 33.5 nM
- IC50 [12]: 69.2 nM
- LTS [13]: 0
- IC50 [14]: 316 nM
- IC50 [15]: 16.1 nM
- MTD [16]: 100
- T/C [17]: 161% and 105%
- IC50 [18]: 85.7 nM

SMILES: CCCCN(CCCC)S(=O)(=O)N[C@@H]1c2cc3c(cc2[C@@H](c2cc(OC)c(O)c(OC)c2)[C@H]2C(=O)OC[C@@H]21)OCO3
- Activity [5]: 0
- Effect [19]: 60%
- IC50 [10]: 510 nM

SMILES: COc1cc([C@@H]2c3cc4c(cc3[C@@H](NS(C)(=O)=O)[C@H]3COC(=O)[C@H]23)OCO4)cc(OC)c1O
- Activity [5]: 50
- IC50 [10]: 70 nM
- Effect [20]: 77%

SMILES: COc1cc([C@@H]2c3cc4c(cc3[C@@H](NS(=O)(=O)c3ccc(N=[N+]=[N-])cc3)[C@H]3COC(=O)[C@H]23)OCO4)cc(OC)c1O
- Activity [5]: 9
- IC50 [10]: 210 nM
- Effect [20]: 69%

SMILES: COc1cc([C@@H]2c3cc4c(cc3[C@@H](NS(=O)(=O)CCCCl)[C@H]3COC(=O)[C@H]23)OCO4)cc(OC)c1O
- Activity [5]: 14
- Effect [21]: 66%
- IC50 [10]: 45 nM

SMILES: COc1cc([C@@H]2c3cc4c(cc3[C@@H](NS(=O)(=O)CCCN=[N+]=[N-])[C@H]3COC(=O)[C@H]23)OCO4)cc(OC)c1O
- Activity [5]: 32
- IC50 [10]: 35 nM

SMILES: COc1cc([C@@H]2c3cc4c(cc3[C@@H](O[C@@H]3O[C@@H]5CO[C@@H](C)O[C@H]5[C@H](O)[C@H]3O)[C@H]3COC(=O)[C@H]23)OCO4)cc(OC)c1O [ETOPOSIDE]
- IC50 [1]: 591 nM
- MTD [22]: 70
- IC50 [3]: 664 nM
- IC50 [4]: 2370 nM
- Activity [5]: 50
- IC50 [6]: 2370 nM
- Effect [19]: 80%
- IC50 [8]: 984 nM
- IC50 [9]: 522 nM
- IC50 [12]: 600 nM
- LTS [23]: 6
- IC50 [14]: 1190 nM
- IC50 [15]: 29.8 nM
- MTD [16]: 100
- T/C [17]: 233%
- T/C [24]: 131%
- IC50 [18]: 275 nM
- IC50 [25]: 566 nM

SMILES: COc1cc([C@@H]2c3cc4c(cc3[C@@H](NS(=O)(=O)c3sc(NC(C)=O)nc3C)[C@H]3COC(=O)[C@H]23)OCO4)cc(OC)c1O
- Activity [5]: 7
- Effect [26]: 68%
- IC50 [10]: 3600 nM

SMILES: COc1cc([C@@H]2c3cc4c(cc3[C@@H](N=[N+]=[N-])[C@H]3COC(=O)[C@H]23)OCO4)cc(OC)c1O
- Activity [5]: 44
- Effect [19]: 61%
- IC50 [10]: 570 nM

SMILES: COc1cc([C@@H]2c3cc4c(cc3[C@@H](NS(=O)(=O)c3ccc(N)cc3)[C@H]3COC(=O)[C@H]23)OCO4)cc(OC)c1O
- Activity [5]: 0
- Effect [7]: 75%
- IC50 [10]: 340 nM

SMILES: COc1cc([C@@H]2c3cc4c(cc3[C@@H](NS(=O)(=O)c3ccc(S(C)(=O)=O)cc3)[C@H]3COC(=O)[C@H]23)OCO4)cc(OC)c1O
- Activity [5]: 10
- Effect [19]: 75%
- IC50 [10]: 550 nM
